ChEMBL document CHEMBL1150633, “In vitro cytotoxic activity of phenanthroindolizidine alkaloids from Cynanchum vincetoxicum and Tylophora tanakae against drug-sensitive and multidrug-resistant cancer cells” (J Nat Prod, 2002)

Key:
[1] = Cytotoxicity against multidrug-resistant human KBV1 cells by MTS/PMS assay; format: functional, cell-based; settings: KB-V1
Outline: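 Mycoplasma-free KB-V1 carcinoma cells, selected from KB-3-1 for vinblastine resistance and obtained from the NCI Laboratory of Cell Biology. They show a full multidrug-resistance phenotype including P-170 glycoprotein efflux pump expression. Cytotoxicity expressed as IC50.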

[2] = Cytotoxicity against drug-sensitive human KB-3-1 cells by MTS/PMS assay
[3] = Resistance index, ratio for IC50 for multidrug-resistant human KBV1 cells to IC50 for drug-sensitive human KB-3-1 cells

Structure (SMILES) | IC50 [1] | IC50 [2] | Ratio IC50 [3]
COc1cc2c(cc1O)c1c(c3cc(OC)c(OC)cc32)C[C@H]2CCCN2C1 | 17 nM | 15 nM | 
COc1cc2c3c(c4ccc(OC)c(OC)c4c2cc1OC)C[C@@H]1CCCN1C3 | 54 nM | 43 nM | 
COc1cc2c3c(c4cc(OC)c(OC)cc4c2cc1OC)CN1CCC[C@@H]1C3 [TYLOPHORINE] | 173 nM | 214 nM | 
COc1cc2c3c(c4ccc(O)cc4c2cc1OC)CN1CCC[C@@H]1C3 | 10 nM | 7 nM | 
COc1ccc(C2=C(c3ccc(O)cc3)CN3CCC[C@@H]3C2)cc1OC | 425 nM | 403 nM | 
COC(=O)c1ccccc1-c1c2ccc(=N)cc-2oc2cc(N)ccc12.Cl [RHODAMINE123] | > 500000 nM | 2200 nM | >225
CC[C@]1(O)C[C@@H]2CN(CCc3c([nH]c4ccccc34)[C@@](C(=O)OC)(c3cc4c(cc3OC)N(C)[C@H]3[C@@](O)(C(=O)OC)[C@H](OC(C)=O)[C@]5(CC)C=CCN6CC[C@]43[C@@H]65)C2)C1 [VINBLASTINE] |  |  | 210
COc1ccc(C2=C(c3ccc(OC)c(OC)c3)C[C@H]3CCCN3C2)cc1 | 2440 nM | 2630 nM | 
COc1ccc2c3c(c4cc(OC)c(OC)cc4c2c1)C[C@H]1CCCN1C3 [(-)-ANTOFINE] | 14 nM | 16 nM | 
